Compound activity: PubChem, several laboratories
Only some compounds are listed: those with a hit (about 12% of all), similar ones and a draw of the others.
MT stabilizer = microtubule stabilizers in HeLa cells; HeLa tubulin immunostaining HCS, 24 h; share of cells brighter than vehicle mean+2SD; % tubulin-high responders, % at 10 µM; hit rate 0.83% among 200,000; AID 2205;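 active = plate Z-score above 3 for both tubulin-high and condensed-nucleus cell shares, with cell loss under 80%, at 10 µM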;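 note: anti alpha tubulin signal scored within the nucleus-defined area of each cell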
Autophagy mod = alters autophagy in cells; MEF GFP-LC3 puncta imaging; test concentration mostly 10 µM; AID 463193; calls only at 10 µM (by protocol); hit rate 0.98% among 190,000;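 active = percentage of spot-positive cells more than 3 SD above its plate mean, without a fluorescence outlier flag or 80% toxicity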;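 note: spot-positive cell cutoff set from DMSO-treated cells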
Dynein transport = dynein cargo transport inhibition; 3617.4 mouse cells, GR-EGFP nuclear translocation imaging; test concentration mostly 20 µM; stimulated with dexamethasone, 1 µM; hits give low values; z-score, hits read low; hit rate 0.47% among 220,000; AID 1381;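 active = plate z-score of nuclear minus cytoplasmic receptor signal below a set negative limit, without overly bright fluorescence or cell loss, cut at about -3.5 in these data, passing the limit was not always enough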;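 note: z-score of nuclear minus cytoplasmic ring GR-EGFP intensity difference per well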
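Schedule: 48 h induction, then 1 h compound, then 30 min agonist, 37 °C. Buffer or medium: tetracycline-free induction medium containing charcoal-stripped FBS. Reagent: 1.0 µM final dexamethasone stimulus. Evaluation: nuclear versus cytoplasmic GR-EGFP signal, averaged per well. Signal: high-content fluorescence imaging after fixation.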
L major viab = Leishmania major promastigote growth inhibition. inhibition, % at 10 µM. hit rate 9% among 200,000. Leishmania major promastigotes, resazurin fluorescence viability. AID 1063; in the data active = inhibition above about 50%;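 note: promastigotes grown with compound for 44 hours at 28 °C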
bCat nuc transl = beta-catenin nuclear translocation modulation | HeLa beta-catenin nuclear translocation, immunofluorescence imaging | nuclear translocation activity, % at 5 µM | hit rate 0.3% among 190,000 | AID 1665;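 active = nuclear translocation activity above 50% at 5 µM, with a well cell count of 50 or more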;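 note: per-cell ratio of nuclear to cytoplasmic median beta-catenin stain intensity; plate controls were DMSO negative control for no effect and GSK-3 inhibitor IX positive control for full effect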
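Test system: HeLa cells, endogenous beta-catenin; Compound: single 5 µM dose plus 0.02–20 µM confirmation series; Times: compound exposure 24 h at 37°C; Signal: fluorescence imaging of beta-catenin antibody stain plus DAPI; Read-out: % activation, nuclear-to-cytoplasmic median beta-catenin signal ratio per cell.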
CHOP inhibitor = inhibitors of CHOP induction in ER stress response | CHO-K1 CHOP-promoter luciferase, tunicamycin-induced, 15-18 h | hit rate 3.8% among 220,000 | inhibition, % at 10 µM;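 active = compounds that reduced the stress-induced luciferase reporter signal by more than about 70% of percent inhibition, limit read from the data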;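 note: 0% = tunicamycin plus vehicle and 100% = wells without tunicamycin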
L major 1uM = inhibitors of Leishmania major promastigote growth, repeat at 1 uM; shares compounds with L major viab; L. major promastigote growth, resazurin fluorescence, 48 h; inhibition, % at 1 µM; hit rate 13% among 1,100; AID 1258;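 active = inhibition above about 50% in both repeat tests, limit read from the data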
An asterisk follows results filed as active; i = inactive; / = not tested or not shown; + = active, no number.

SMILES	MT stabilizer	Autophagy mod	Dynein transport	L major viab	bCat nuc transl	CHOP inhibitor	others
CC1CC2(C)Oc3ccccc3CC2C(C)C1CNCCCN(C)C (stereo unspecified)	3	i	2.6	100*	57*	10	L major 1uM=23
CN(C)CC(C)(C)CNS(=O)(=O)c1cccc(Cl)c1Cl	1	i	0.9	5	/	7
C=CCn1c(CCC(O)COCCC)n[nH]c1=S (stereo unspecified)	2	i	-0.68	-5	-2	-14
N#CC1=C(N)OC2=C(CC/C2=C\c2ccccc2Cl)C1c1ccccc1Cl (stereo unspecified)	4	i	-0.03	73*	0	-76
O=C(Nc1ccccc1)N1CCN(Cc2ccc3c(c2)OCO3)CC1	2	i	0.11	-3	-6	12
CCOC(=O)N1CCN(c2c(F)cc3[nH]c(=S)[nH]c3c2Br)CC1	47*	+	0.44	51*	-1	/	L major 1uM=-14
COC(=O)c1cc(OC)c(OC)cc1NC(=O)c1c(C)noc1C	2	i	-0.87	-2	/	/
c1ccc2c(c1)nc(N1CCOCC1)c1c3ccccc3[nH]c21	4	i	0.18	53*	-2	68	L major 1uM=11
CCc1ccc(-c2nc(CSCC(=O)N3CCN(c4ccccn4)CC3)c(C)o2)cc1	8	i	0.45	11	/	86*
Clc1nc(Cl)nc(NCCC2=CCCCC2)n1	3	i	0.3	-3	-1	-20
CCn1c(CNC(=O)c2cccc(C)c2)nc2ccccc21	3	i	-0.75	0	0	23
O=C(c1cccs1)N1N=C(c2ccccc2)CC1c1ccccc1O (stereo unspecified)	2	i	0.34	32	-1	10
Cc1ccc(NC(=O)O/N=C2\CCCCC2c2ccc([N+](=O)[O-])cc2[N+](=O)[O-])cc1 (stereo unspecified)	3	i	-1	99*	/	9	L major 1uM=15
CCOC(=O)Nc1ccc2c(c1)Nc1ccccc1S2	8	i	-0.12	67*	-8	36	L major 1uM=-15
CCCS(=O)(=O)c1nc(S(=O)(=O)c2ccc(C)cc2)c(N2CCCC2)s1	2	i	0.0014	1	-6	35
O=S(=O)(c1ccc(OCC2CO2)cc1)c1ccc(OCC2CO2)cc1 (stereo unspecified)	5	i	-1.1	3	0	17
COc1ccc(C(CCN(Cc2ccc(OC)c(OC)c2)C(C)=O)c2ccccc2)cc1 (stereo unspecified)	4	i	-0.68	9	2	2
Cc1cc(/C=C2/C(=O)N(C)C(=S)N2C)ccc1N1CCCC1	1	+	-2.8	2	2	4
Cc1nnc(SCC2=C(C(=O)O)N3C(=O)C(NC(=O)c4cccc(F)c4F)C3SC2)s1 (stereo unspecified)	5	i	2.2	-4	-1	-10
COc1ccc(NC(=O)COC(=O)C2CCC(C(C)(C)C)CC2)c([N+](=O)[O-])c1 (stereo unspecified)	6	i	0.66	2	-3	20
O=C(COC(=O)c1ccc(S(=O)(=O)N2CCCC2)cc1)NCc1ccco1	/	/	-0.13	/	0	5
COc1ccccc1CO/N=C/c1cccn1-c1nccc(N(C)C)c1C#N	2	i	1.5	71*	/	18	L major 1uM=-13
CN(C)c1ccnc(-n2cccc2/C=N/OCc2ccccc2)c1C#N	2	i	-0.049	-4	/	1
O=Cc1ccc(Oc2cc(-c3ccccc3)nc(-c3ccccc3)n2)cc1	2	i	-0.29	57*	-2	14	L major 1uM=-14
Cc1cccc(C)c1OCC(O)CN1CCN(c2ccccn2)CC1 (stereo unspecified)	8	i	-1.1	1	-1	17
CC(C)(O)C#Cc1ccc(CN2CCN(Cc3ccccc3)C(CCO)C2)s1 (stereo unspecified)	3	i	0.22	5	1	22
C=CCNCc1cccn1-c1ccccc1	3	i	-0.13	0	-7	22
OCCN1CCN(CC(O)COc2ccc3ccccc3c2)CC1 (stereo unspecified)	3	i	0.51	91*	/	22
